{"source": "ChEMBL document CHEMBL4177603", "about": "(Bioorg Med Chem Lett, 2017)", "key": {"Cytochrome P450 1A2": {"target": "Cytochrome P450 1A2 (Homo sapiens, UniProt P05177)", "test": "Inhibition of CYP1A2 (unknown origin)", "format": "ADME"}, "[1]": {"target": "Muscarinic acetylcholine receptor M3 (Homo sapiens) (UniProt P20309)", "test": "Agonist activity at human M3 receptor expressed in CHOK1 cells assessed as increase in calcium flux at 10 uM by fluorimetric method relative to control", "format": "functional, cell-based"}, "Cytochrome P450 2C8": {"target": "Cytochrome P450 2C8 (Homo sapiens, UniProt P10632)", "test": "Inhibition of CYP2C8 (unknown origin)", "format": "ADME"}, "[2]": {"test": "Volume of distribution at steady state in iv dosed mouse", "format": "ADME, organism-based", "conditions": "in vivo, read-out: Vdss"}, "[3]": {"target": "Sodium-dependent dopamine transporter (Homo sapiens, UniProt Q01959)", "test": "Displacement of [3H]BTCP from recombinant human dopamine transporter at 10 uM after 120 mins by scintillation counting method"}, "[4]": {"test": "Clearance in dog plasma at 0.3 mg/kg, iv via infusion for 0.5 hrs", "format": "ADME, organism-based, Canis lupus familiaris"}, "[5]": {"target": "Substance-P receptor (Homo sapiens) (UniProt P25103)", "sequence (P25103 whole entry)": "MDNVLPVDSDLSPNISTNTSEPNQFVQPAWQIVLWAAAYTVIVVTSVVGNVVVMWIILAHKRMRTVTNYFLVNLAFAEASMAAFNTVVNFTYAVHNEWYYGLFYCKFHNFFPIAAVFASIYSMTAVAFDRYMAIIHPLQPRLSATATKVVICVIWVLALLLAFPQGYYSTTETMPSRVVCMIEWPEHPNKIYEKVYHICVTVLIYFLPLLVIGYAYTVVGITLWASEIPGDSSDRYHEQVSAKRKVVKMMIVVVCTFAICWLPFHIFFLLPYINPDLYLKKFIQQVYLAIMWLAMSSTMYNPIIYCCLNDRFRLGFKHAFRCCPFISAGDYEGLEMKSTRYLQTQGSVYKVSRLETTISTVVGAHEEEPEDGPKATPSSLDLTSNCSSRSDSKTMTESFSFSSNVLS", "test": "Agonist activity at human NK1 receptor expressed in U373MG cells assessed as increase in calcium flux at 10 uM by fluorimetric method relative to control", "format": "functional, cell-based"}, "[6]": {"target": "T1, 5-hydroxytryptamine receptor 1B (Homo sapiens, UniProt P28222)", "T1 sequence (P28222 whole entry)": "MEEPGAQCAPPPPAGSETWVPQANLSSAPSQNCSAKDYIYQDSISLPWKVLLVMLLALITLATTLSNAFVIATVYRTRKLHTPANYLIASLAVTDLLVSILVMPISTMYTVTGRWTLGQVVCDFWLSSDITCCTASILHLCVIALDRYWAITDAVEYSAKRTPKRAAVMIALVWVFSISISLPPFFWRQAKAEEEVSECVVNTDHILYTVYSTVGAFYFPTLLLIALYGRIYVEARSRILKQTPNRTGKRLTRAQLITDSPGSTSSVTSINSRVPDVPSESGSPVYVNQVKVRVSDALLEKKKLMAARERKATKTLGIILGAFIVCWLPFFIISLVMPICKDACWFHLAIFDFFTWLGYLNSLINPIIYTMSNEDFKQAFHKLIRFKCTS", "test": "Agonist activity at human 5-HT1B receptor expressed in HeLa cells assessed as increase in cAMP accumulation at 10 uM measured after 20 mins by HTRF method relative to control", "format": "functional, cell-based"}, "Cytochrome P450 3A4": {"target": "Cytochrome P450 3A4 (Homo sapiens, UniProt P08684)", "sequence (P08684 whole entry)": "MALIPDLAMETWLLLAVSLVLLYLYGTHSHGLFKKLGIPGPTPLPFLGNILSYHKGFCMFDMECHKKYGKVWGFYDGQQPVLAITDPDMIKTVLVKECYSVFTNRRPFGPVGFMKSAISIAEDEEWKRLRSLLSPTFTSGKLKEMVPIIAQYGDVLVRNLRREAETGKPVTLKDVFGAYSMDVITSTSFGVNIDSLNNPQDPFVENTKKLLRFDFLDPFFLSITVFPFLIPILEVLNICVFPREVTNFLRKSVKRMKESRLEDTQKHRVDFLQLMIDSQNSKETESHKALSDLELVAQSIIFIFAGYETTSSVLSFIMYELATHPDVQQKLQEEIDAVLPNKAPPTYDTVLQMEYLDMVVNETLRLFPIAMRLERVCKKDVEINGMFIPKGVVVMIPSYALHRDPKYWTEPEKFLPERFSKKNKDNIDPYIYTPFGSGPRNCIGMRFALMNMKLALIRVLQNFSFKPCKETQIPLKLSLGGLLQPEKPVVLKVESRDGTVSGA", "test": "Inhibition of CYP3A4 (unknown origin)", "format": "ADME"}, "[7]": {"test": "Volume of distribution at steady state in rat at 0.3 mg/kg, iv via infusion for 1 hr", "format": "ADME, organism-based", "conditions": "in vivo, read-out: Vdss"}, "[8]": {"target": "T2, Muscarinic acetylcholine receptor M1 (Homo sapiens) (UniProt P11229)", "T2 sequence (whole entry)": "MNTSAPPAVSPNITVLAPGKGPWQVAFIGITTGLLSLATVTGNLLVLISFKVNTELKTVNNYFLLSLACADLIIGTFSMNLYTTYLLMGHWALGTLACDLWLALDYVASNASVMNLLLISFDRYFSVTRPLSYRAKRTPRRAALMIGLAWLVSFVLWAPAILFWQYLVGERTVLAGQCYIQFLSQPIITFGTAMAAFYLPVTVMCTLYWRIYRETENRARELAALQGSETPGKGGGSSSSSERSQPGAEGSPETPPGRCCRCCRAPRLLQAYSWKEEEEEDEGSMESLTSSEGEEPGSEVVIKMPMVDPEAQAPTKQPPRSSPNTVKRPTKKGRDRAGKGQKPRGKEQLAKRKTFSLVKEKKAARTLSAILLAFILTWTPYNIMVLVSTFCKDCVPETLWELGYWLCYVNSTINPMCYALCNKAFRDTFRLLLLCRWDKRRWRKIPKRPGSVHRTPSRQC", "test": "Antagonist activity at human M1 receptor expressed in CHOK1 cells assessed as inhibition of acetylcholine-induced calcium flux at 10 uM by fluorimetric method relative to control", "format": "functional, cell-based"}, "[9]": {"target": "T2, Muscarinic acetylcholine receptor M1 (Homo sapiens)", "test": "Agonist activity at human M1 receptor expressed in CHOK1 cells assessed as increase in calcium flux at 10 uM by fluorimetric method relative to control", "format": "functional, cell-based"}, "[10]": {"target": "Kappa-type opioid receptor (Homo sapiens) (UniProt P41145)", "sequence (P41145 whole entry)": "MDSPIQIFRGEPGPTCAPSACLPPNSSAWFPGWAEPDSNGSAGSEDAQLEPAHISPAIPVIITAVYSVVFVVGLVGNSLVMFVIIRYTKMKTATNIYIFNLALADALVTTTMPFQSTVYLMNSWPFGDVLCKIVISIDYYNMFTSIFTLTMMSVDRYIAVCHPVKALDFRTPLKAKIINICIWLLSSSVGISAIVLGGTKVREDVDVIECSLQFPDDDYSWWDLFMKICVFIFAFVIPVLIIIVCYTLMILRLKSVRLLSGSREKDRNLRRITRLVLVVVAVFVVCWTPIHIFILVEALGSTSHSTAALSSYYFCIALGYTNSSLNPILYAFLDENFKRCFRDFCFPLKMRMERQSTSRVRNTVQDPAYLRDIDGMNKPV", "test": "Agonist activity at human KOR assessed as increase in calcium flux at 10 uM by fluorimetric method relative to control", "format": "functional"}, "[11]": {"target": "T3, Alpha-1A adrenergic receptor (Homo sapiens) (UniProt P35348)", "T3 sequence (whole entry)": "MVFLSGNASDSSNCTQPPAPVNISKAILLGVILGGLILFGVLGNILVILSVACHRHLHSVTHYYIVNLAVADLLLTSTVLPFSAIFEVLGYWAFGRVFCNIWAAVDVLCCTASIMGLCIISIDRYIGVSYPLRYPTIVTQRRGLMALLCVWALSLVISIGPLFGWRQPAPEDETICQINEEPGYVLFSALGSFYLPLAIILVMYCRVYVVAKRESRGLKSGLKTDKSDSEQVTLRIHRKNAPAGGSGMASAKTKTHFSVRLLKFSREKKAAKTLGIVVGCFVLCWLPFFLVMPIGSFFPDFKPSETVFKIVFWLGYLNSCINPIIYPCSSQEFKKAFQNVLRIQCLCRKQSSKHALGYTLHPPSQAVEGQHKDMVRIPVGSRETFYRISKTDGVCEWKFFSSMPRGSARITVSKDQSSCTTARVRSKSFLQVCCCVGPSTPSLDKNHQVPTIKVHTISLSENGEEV", "test": "Displacement of [3H]prazosin from recombinant human alpha1a receptor at 10 uM after 60 mins by scintillation counting method"}, "[12]": {"target": "T3, Alpha-1A adrenergic receptor (Homo sapiens)", "test": "Agonist activity at recombinant human alpha1a receptor expressed in CHOK1 cells assessed as increase in calcium flux at 10 uM by fluorescence assay relative to control", "format": "functional, cell-based"}, "[13]": {"test": "Clearance in iv dosed mouse blood", "format": "ADME, organism-based", "conditions": "whole blood", "summary_of_the_method": "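Blood clearance was calculated from the measured plasma clearance and the measured blood:plasma ratio.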"}, "[14]": {"target": "Voltage-gated inwardly rectifying potassium channel KCNH2 (Homo sapiens, UniProt Q12809)", "sequence (Q12809 whole entry)": "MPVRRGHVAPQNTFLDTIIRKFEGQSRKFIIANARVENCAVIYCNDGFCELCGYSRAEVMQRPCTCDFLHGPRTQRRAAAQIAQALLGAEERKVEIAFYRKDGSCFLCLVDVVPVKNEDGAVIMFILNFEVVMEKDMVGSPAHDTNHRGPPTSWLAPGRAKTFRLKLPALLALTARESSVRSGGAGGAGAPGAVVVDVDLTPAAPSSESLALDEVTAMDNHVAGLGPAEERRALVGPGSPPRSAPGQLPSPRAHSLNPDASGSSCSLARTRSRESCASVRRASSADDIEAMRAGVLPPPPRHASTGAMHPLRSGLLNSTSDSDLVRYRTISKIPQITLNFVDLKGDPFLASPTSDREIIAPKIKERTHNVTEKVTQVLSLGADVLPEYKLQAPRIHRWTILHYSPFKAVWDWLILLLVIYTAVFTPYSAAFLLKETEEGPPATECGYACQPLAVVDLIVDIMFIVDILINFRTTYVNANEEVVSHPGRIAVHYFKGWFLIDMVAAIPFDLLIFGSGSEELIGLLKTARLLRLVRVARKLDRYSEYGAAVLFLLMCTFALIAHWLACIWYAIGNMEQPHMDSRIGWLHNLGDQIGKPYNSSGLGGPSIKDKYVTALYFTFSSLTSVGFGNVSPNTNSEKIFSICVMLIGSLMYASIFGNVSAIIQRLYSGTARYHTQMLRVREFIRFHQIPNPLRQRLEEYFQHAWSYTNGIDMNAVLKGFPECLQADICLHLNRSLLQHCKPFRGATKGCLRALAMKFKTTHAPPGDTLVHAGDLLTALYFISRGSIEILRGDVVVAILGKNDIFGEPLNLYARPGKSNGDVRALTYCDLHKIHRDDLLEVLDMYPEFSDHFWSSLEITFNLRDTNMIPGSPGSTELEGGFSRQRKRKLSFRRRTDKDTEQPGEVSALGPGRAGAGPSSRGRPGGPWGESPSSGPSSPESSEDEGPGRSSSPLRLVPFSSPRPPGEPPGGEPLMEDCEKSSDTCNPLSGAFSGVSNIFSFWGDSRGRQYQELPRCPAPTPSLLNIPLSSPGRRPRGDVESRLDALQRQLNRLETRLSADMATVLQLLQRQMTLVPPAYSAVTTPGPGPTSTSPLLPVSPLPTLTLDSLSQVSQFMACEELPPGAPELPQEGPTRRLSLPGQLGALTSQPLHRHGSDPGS", "test": "Inhibition of human ERG by PatchXpress electrophysiology method"}, "[15]": {"target": "Sodium-dependent serotonin transporter (Homo sapiens) (UniProt P31645)", "sequence (P31645 whole entry, looked up)": "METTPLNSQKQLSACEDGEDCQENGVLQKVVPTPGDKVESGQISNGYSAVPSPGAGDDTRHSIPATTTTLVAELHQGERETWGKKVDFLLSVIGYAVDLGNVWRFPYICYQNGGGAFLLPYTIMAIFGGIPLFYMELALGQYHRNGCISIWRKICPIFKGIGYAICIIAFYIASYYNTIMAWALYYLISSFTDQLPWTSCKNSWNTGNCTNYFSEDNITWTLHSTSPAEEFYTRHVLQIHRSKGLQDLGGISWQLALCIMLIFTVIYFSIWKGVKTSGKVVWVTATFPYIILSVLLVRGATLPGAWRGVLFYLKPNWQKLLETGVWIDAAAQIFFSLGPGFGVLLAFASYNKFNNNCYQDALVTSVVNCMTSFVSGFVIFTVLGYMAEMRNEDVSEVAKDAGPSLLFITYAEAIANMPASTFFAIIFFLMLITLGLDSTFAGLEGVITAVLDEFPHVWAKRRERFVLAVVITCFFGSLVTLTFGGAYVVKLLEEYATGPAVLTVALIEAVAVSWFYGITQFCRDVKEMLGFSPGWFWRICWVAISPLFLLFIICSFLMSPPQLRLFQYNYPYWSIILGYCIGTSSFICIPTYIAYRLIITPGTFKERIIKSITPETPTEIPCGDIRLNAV", "test": "Displacement of [3H]imipramine from recombinant human […] at 10 uM after 60 mins by scintillation counting method"}, "[16]": {"test": "Half-life in rat at 0.3 mg/kg, iv via infusion for 1 hr", "format": "ADME, organism-based", "conditions": "in vivo"}, "Cytochrome P450 2C19": {"target": "Cytochrome P450 2C19 (Homo sapiens, UniProt P33261)", "sequence (P33261 whole entry)": "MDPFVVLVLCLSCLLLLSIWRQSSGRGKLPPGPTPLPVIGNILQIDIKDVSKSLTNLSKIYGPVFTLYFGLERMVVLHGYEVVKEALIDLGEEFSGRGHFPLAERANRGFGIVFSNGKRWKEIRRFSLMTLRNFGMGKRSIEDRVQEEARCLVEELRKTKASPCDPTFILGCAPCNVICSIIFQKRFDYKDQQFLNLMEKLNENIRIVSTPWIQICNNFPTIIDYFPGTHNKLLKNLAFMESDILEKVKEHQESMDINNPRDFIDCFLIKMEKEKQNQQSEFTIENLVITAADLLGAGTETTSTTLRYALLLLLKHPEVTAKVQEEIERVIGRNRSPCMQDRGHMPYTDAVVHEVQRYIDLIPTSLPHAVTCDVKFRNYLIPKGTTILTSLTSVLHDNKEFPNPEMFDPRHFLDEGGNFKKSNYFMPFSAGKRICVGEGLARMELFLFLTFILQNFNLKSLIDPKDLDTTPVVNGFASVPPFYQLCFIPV", "test": "Inhibition of CYP2C19 (unknown origin)", "format": "ADME"}, "[17]": {"test": "Solubility of the compound in aqueous buffer at pH 3.2", "format": "physicochemical"}, "[18]": {"target": "Beta-2 adrenergic receptor (Homo sapiens) (UniProt P07550)", "sequence (P07550 whole entry, looked up)": "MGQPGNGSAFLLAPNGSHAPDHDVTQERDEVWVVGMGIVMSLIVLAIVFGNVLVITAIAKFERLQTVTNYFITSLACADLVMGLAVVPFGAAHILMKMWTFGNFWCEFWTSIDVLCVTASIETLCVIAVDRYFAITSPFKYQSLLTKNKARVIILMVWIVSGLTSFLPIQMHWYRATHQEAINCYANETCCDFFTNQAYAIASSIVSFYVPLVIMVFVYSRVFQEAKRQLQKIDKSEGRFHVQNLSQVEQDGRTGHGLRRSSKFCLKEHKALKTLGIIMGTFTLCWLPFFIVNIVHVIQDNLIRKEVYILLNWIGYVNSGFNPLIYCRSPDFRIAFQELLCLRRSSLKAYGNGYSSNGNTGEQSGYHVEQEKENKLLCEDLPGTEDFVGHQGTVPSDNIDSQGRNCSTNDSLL", "test": "Agonist activity at recombinant human beta2 receptor expressed in CHOK1 cells assessed as increase in cAMP accumulation at 10 uM after 30 mins by HTRF assay relative to control", "format": "functional, cell-based"}, "[19]": {"target": "Cholecystokinin receptor type A (Homo sapiens) (UniProt P32238)", "test": "Agonist activity at recombinant human CCK1 receptor expressed in CHOK1 cells assessed as increase in cAMP accumulation at 10 uM after 30 mins by HTRF assay relative to control"}, "[20]": {"target": "Histamine H1 receptor (Homo sapiens) (UniProt P35367)", "sequence (P35367 whole entry)": "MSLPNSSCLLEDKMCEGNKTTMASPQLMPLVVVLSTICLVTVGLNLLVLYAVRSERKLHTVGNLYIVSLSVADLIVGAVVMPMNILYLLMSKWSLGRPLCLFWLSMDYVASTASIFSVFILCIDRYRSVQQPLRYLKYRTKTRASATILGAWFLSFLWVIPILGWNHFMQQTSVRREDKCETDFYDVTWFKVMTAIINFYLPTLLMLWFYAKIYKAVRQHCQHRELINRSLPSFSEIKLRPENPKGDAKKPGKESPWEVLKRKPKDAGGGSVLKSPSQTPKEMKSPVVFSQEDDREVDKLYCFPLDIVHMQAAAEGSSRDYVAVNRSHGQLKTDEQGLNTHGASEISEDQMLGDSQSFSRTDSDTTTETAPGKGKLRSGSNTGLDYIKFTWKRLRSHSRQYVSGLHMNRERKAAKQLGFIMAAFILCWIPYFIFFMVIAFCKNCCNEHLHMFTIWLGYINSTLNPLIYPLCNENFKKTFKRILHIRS", "test": "Antagonist activity at human H1 receptor expressed in HEK293 cells assessed as inhibition of histamine-induced calcium flux at 10 uM by fluorimetric method relative to control", "format": "functional, cell-based"}, "[21]": {"target": "GABA-A receptor; alpha-1/beta-2/gamma-2 (Homo sapiens) (UniProt P14867+P47870+P18507)", "test": "Displacement of [3H]muscimol from recombinant human GABAalpha1beta2gamma2 at 10 uM measured after 120 mins by scintillation counting method", "format": "protein-complex assay"}, "[22]": {"target": "T1, 5-hydroxytryptamine receptor 1B", "test": "Agonist activity at human 5-HT1B receptor expressed in HeLa cells assessed as increase in cAMP accumulation measured after 20 mins by HTRF method", "format": "functional, cell-based"}, "[23]": {"test": "Volume of distribution at steady state in dog at 0.3 mg/kg, iv via infusion for 0.5 hrs", "format": "ADME, organism-based, Canis lupus familiaris", "conditions": "in vivo, read-out: Vdss"}}}
{"smiles": "N#Cc1cc(S(=O)(=O)Nc2ncns2)ccc1Oc1ccc(-c2cccc(C(F)(F)F)c2)cc1-c1ccnc(CNCCC2CCNCC2)c1", "values": [{"measurement": "IC50", "setting": "Cytochrome P450 1A2", "result": "> 30", "unit": "µM"}, {"measurement": "Activity", "setting": "[1]", "result": 8, "unit": "%"}, {"measurement": "IC50", "setting": "Cytochrome P450 2C8", "result": 6.17, "unit": "µM"}, {"measurement": "Vd", "setting": "[2]", "result": 0.54, "unit": "L/kg"}, {"measurement": "inhibition", "setting": "[3]", "result": 84, "unit": "%"}, {"measurement": "clearance", "setting": "[4]", "result": 17.8, "unit": "mL/min/kg"}, {"measurement": "Activity", "setting": "[5]", "result": 0, "unit": "%"}, {"measurement": "Activity", "setting": "[6]", "result": 141, "unit": "%"}, {"measurement": "IC50", "setting": "Cytochrome P450 3A4", "result": 1.15, "unit": "µM"}, {"measurement": "Vd", "setting": "[7]", "result": 0.59, "unit": "L/kg"}, {"measurement": "inhibition", "setting": "[8]", "result": 7, "unit": "%"}, {"measurement": "Activity", "setting": "[9]", "result": 2, "unit": "%"}, {"measurement": "Activity", "setting": "[10]", "result": 15, "unit": "%"}, {"measurement": "inhibition", "setting": "[11]", "result": -4, "unit": "%"}, {"measurement": "Activity", "setting": "[12]", "result": 7, "unit": "%"}, {"measurement": "clearance", "setting": "[13]", "result": 67.2, "unit": "mL/min/kg"}, {"measurement": "IC50", "setting": "[14]", "result": "> 25.2", "unit": "µM"}, {"measurement": "inhibition", "setting": "[15]", "result": 40, "unit": "%"}, {"measurement": "half-life", "setting": "[16]", "result": 12.6, "unit": "min"}, {"measurement": "IC50", "setting": "Cytochrome P450 2C19", "result": 1.32, "unit": "µM"}, {"measurement": "solubility", "setting": "[17]", "result": "> 906", "unit": "µg/mL"}, {"measurement": "Activity", "setting": "[18]", "result": 1, "unit": "%"}, {"measurement": "Activity", "setting": "[19]", "result": 4, "unit": "%"}, {"measurement": "inhibition", "setting": "[20]", "result": -5, "unit": "%"}, {"measurement": "inhibition", "setting": "[21]", "result": 0, "unit": "%"}, {"measurement": "EC50", "setting": "[22]", "result": "> 10", "unit": "µM"}, {"measurement": "Vd", "setting": "[23]", "result": 0.46, "unit": "L/kg"}]}
